Laboratory results from ChEMBL document CHEMBL3272334, “Folate antagonists. 10. Synthesis and antimalarial effects of 6-[[(aryl and aralkyl)amino]methyl]-2,4-pteridinediamines and -pteridinediamine 8-oxides” (1978).
Values after ≈ are worked out from the molar mass of the structure shown. Active and inactive are the calls of the source. No cut-off for these calls is given here.

Columns and labels:
Shigella sonnei = test: Antibacterial activity against Shigella sonnei C-10 assessed as growth inhibition by gradient plate test; assay type: functional
How it was run: (§1)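 Modified gradient-plate method, in vitro. Panel: Streptococcus faecalis MGH-2, normal S. aureus UC-76, drug-resistant S. aureus S18713, E. coli Vogel, Shigella sonnei C-10.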

Plasmodium berghei [1] = test: Antimalarial activity against drug-sensitive trophozoite stage of Plasmodium berghei infected in mouse assessed as increase in mean survival time up to 640 mg/kg, sc administered 72 hrs post infection; assay type: functional, organism-based; parameters: dose 640 mg/kg
Staphylococcus aureus [2] = test: Antibacterial activity against Staphylococcus aureus UC-76 assessed as growth inhibition by gradient plate test; assay type: functional; how it was run: as §1
Escherichia coli = test: Antibacterial activity against Escherichia coli Vogel assessed as growth inhibition by gradient plate test; assay type: functional; how it was run: as §1
Staphylococcus aureus [3] = test: Antibacterial activity against drug-resistant Staphylococcus aureus S18713 assessed as growth inhibition by gradient plate test; assay type: functional
How it was run: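 In vitro test against a bacterial panel (S. faecalis MGH-2, S. aureus UC-76 and drug-resistant S18713, E. coli Vogel, Shigella sonnei C-10), run as a modified gradient plate procedure.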

Enterococcus faecalis = test: Antibacterial activity against Streptococcus faecalis MGH2 assessed as growth inhibition by gradient plate test; assay type: functional; how it was run: as §1
Plasmodium gallinaceum [4] = test: Antimalarial activity against sporozoite stage of Plasmodium gallinaceum infected in white leghorn cockerel assessed as survival over 30 days at 120 mg/kg, sc administered through peanut oil on day of infection; assay type: functional, organism-based; parameters: dose 120 mg/kg
Plasmodium gallinaceum [5] = test: Antimalarial activity against sporozoite stage of Plasmodium gallinaceum infected in white leghorn cockerel assessed as survival over 30 days at 30 mg/kg, sc administered through peanut oil on day of infection; assay type: functional, organism-based; parameters: dose 30 mg/kg
Plasmodium gallinaceum [6] = test: Antimalarial activity against sporozoite stage of Plasmodium gallinaceum infected in white leghorn cockerel assessed as survival over 30 days at 3.75 mg/kg, sc administered through peanut oil on day of infection; assay type: functional, organism-based; parameters: dose 3.75 mg/kg
Plasmodium gallinaceum [7] = test: Antimalarial activity against sporozoite stage of Plasmodium gallinaceum infected in white leghorn cockerel assessed as survival over 30 days at 480 mg/kg, sc administered through peanut oil on day of infection; assay type: functional, organism-based; parameters: dose 480 mg/kg
Plasmodium gallinaceum [8] = test: Antimalarial activity against sporozoite stage of Plasmodium gallinaceum infected in white leghorn cockerel assessed as survival over 30 days at 60 mg/kg, sc administered through peanut oil on day of infection; assay type: functional, organism-based; parameters: dose 60 mg/kg
Plasmodium berghei [9] = test: Antimalarial activity against drug-sensitive trophozoite stage of Plasmodium berghei infected in mouse assessed as survival over 60 days at 320 mg/kg, sc administered 72 hrs post infection; assay type: functional, organism-based; parameters: dose 320 mg/kg
Plasmodium cynomolgi [10] = test: Antimalarial activity against trophozoite stage of Plasmodium cynomolgi infected in rhesus monkey at 3.16 mg/kg, po; assay type: functional, organism-based; parameters: dose 3.16 mg/kg
How it was run: (§2)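 Rhesus monkey, one oral dose. Trophozoite-induced P. cynomolgi infection at 3.16 mg/kg; sporozoite-induced P. cynomolgi infection at 10 mg/kg.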

Plasmodium berghei [11] = test: Antimalarial activity against trophozoite stage of Plasmodium berghei infected in mouse assessed as increase in mean survival time at 40 mg/kg, sc administered 72 hrs post infection; assay type: functional; settings: route subcutaneous
Plasmodium cynomolgi [12] = test: Antimalarial activity against sporozoite stage of Plasmodium cynomolgi infected in rhesus monkey at 10 mg/kg; assay type: functional, organism-based; parameters: dose 10 mg/kg; how it was run: as §2
Plasmodium gallinaceum [13] = test: Antimalarial activity against sporozoite stage of Plasmodium gallinaceum infected in white leghorn cockerel assessed as increase in mean survival time at 3.75 mg/kg, sc administered through peanut oil on day of infection; assay type: functional; settings: route subcutaneous
Plasmodium gallinaceum [14] = test: Antimalarial activity against sporozoite stage of Plasmodium gallinaceum infected in white leghorn cockerel assessed as increase in mean survival time at 7.5 mg/kg, sc administered through peanut oil on day of infection; assay type: functional; settings: route subcutaneous
Plasmodium gallinaceum [15] = test: Antimalarial activity against sporozoite stage of Plasmodium gallinaceum infected in white leghorn cockerel assessed as survival over 30 days at 15 mg/kg, sc administered through peanut oil on day of infection; assay type: functional, organism-based; parameters: dose 15 mg/kg
Plasmodium gallinaceum [16] = test: Antimalarial activity against sporozoite stage of Plasmodium gallinaceum infected in white leghorn cockerel assessed as increase in mean survival time at 480 mg/kg, sc administered through peanut oil on day of infection; assay type: functional; settings: route subcutaneous
Plasmodium gallinaceum [17] = test: Antimalarial activity against sporozoite stage of Plasmodium gallinaceum infected in white leghorn cockerel assessed as increase in mean survival time at 30 mg/kg, sc administered through peanut oil on day of infection; assay type: functional; settings: route subcutaneous
Plasmodium gallinaceum [18] = test: Antimalarial activity against sporozoite stage of Plasmodium gallinaceum infected in white leghorn cockerel assessed as increase in mean survival time at 120 mg/kg, sc administered through peanut oil on day of infection; assay type: functional; settings: route subcutaneous
Plasmodium gallinaceum [19] = test: Antimalarial activity against sporozoite stage of Plasmodium gallinaceum infected in white leghorn cockerel assessed as survival over 30 days at 320 mg/kg, sc administered through peanut oil on day of infection; assay type: functional, organism-based; parameters: dose 320 mg/kg
Plasmodium gallinaceum [20] = test: Antimalarial activity against sporozoite stage of Plasmodium gallinaceum infected in white leghorn cockerel assessed as survival over 30 days at 20 mg/kg, sc administered through peanut oil on day of infection; assay type: functional, organism-based; parameters: dose 20 mg/kg
Plasmodium gallinaceum [21] = test: Antimalarial activity against sporozoite stage of Plasmodium gallinaceum infected in white leghorn cockerel assessed as survival over 30 days at 80 mg/kg, sc administered through peanut oil on day of infection; assay type: functional, organism-based; parameters: dose 80 mg/kg
Plasmodium berghei [22] = test: Antimalarial activity against trophozoite stage of Plasmodium berghei infected in mouse assessed as increase in mean survival time at 160 mg/kg, sc administered 72 hrs post infection; assay type: functional; settings: route subcutaneous

SMILES | MIC (Shigella sonnei) [µg/mL] | Activity (Plasmodium berghei [1]) | MIC (Staphylococcus aureus [2]) [µg/mL] | MIC (Escherichia coli) [µg/mL] | MIC (Staphylococcus aureus [3]) [µg/mL] | MIC (Enterococcus faecalis) [µg/mL] | further results
CN(Cc1cnc2nc(N)nc(N)c2n1)c1ccc(Cl)c(Cl)c1 | > 25 | inactive | < 0.25 | > 25 | 1.5 (≈ 4.28 µM) | < 0.25 | 
CCN(Cc1cnc2nc(N)nc(N)c2n1)c1ccc(Cl)cc1 | > 25 | inactive | < 0.25 | > 25 | 1.5 (≈ 4.55 µM) | < 0.25 | 
COc1cc(N(C)Cc2c[n+]([O-])c3nc(N)nc(N)c3n2)cc(OC)c1OC |  | inactive |  |  |  |  | 
CCN(Cc1c[n+]([O-])c2nc(N)nc(N)c2n1)c1ccc(Cl)cc1 |  | inactive |  |  |  |  | 
CC(C)N(Cc1c[n+]([O-])c2nc(N)nc(N)c2n1)c1ccc(Cl)cc1 |  | inactive |  |  |  |  | 
CCCN(Cc1cnc2nc(N)nc(N)c2n1)c1ccc(Cl)c(Cl)c1 | > 25 | inactive | < 0.25 | > 25 | < 0.25 | < 0.25 | Activity (Plasmodium gallinaceum [4]): Active; Activity (Plasmodium gallinaceum [5]): Active; Activity (Plasmodium gallinaceum [6]): Active; Activity (Plasmodium gallinaceum [7]): Active; Activity (Plasmodium gallinaceum [8]): Active
CN(Cc1cnc2nc(N)nc(N)c2n1)c1cccc2ccccc12 | > 25 |  | 1 (≈ 3.02 µM) | > 25 | > 2.5 | < 0.25 | Activity (Plasmodium berghei [9]): Active; Activity (Plasmodium cynomolgi [10]): inactive; Survival (Plasmodium berghei [11]): 5.4 days; Activity (Plasmodium cynomolgi [12]): inactive
CC(C)N(Cc1c[n+]([O-])c2nc(N)nc(N)c2n1)c1ccc(Cl)c(Cl)c1 |  | inactive |  |  |  |  | 
CN(Cc1c[n+]([O-])c2nc(N)nc(N)c2n1)c1ccc(Cl)cc1 |  | inactive |  |  |  |  | 
Nc1nc(N)c2nc(CN3CCCc4ccccc43)cnc2n1 |  |  |  |  |  |  | Activity (Plasmodium gallinaceum [4]): Active; Activity (Plasmodium gallinaceum [5]): Active; Survival (Plasmodium gallinaceum [13]): 1.3 days; Activity (Plasmodium gallinaceum [7]): Active; Activity (Plasmodium gallinaceum [8]): Active; Survival (Plasmodium gallinaceum [14]): 2.3 days
CCOC(=O)c1ccc(N(C)Cc2cnc3nc(N)nc(N)c3n2)cc1 |  | inactive |  |  |  |  | Activity (Plasmodium gallinaceum [4]): Active; Activity (Plasmodium gallinaceum [7]): Active; Activity (Plasmodium gallinaceum [8]): Active
CCN(Cc1c[n+]([O-])c2nc(N)nc(N)c2n1)c1ccc(OC)cc1 |  | inactive |  |  |  |  | 
Nc1nc(N)c2nc(CN(C=O)c3ccc(Cl)c(Cl)c3)cnc2n1 | > 25 | inactive | 1 (≈ 2.75 µM) | > 25 | 2 (≈ 5.49 µM) | < 0.25 | 
CC(C)N(Cc1cnc2nc(N)nc(N)c2n1)c1ccc(Cl)c(Cl)c1 | > 25 | inactive | < 0.25 | > 25 | < 0.25 | < 0.25 | 
CC(C)N(Cc1cnc2nc(N)nc(N)c2n1)c1ccc(Cl)cc1.CN(C)C=O | > 25 | inactive | < 0.25 | > 25 | 1.5 | < 0.25 | Activity (Plasmodium gallinaceum [15]): Active; Activity (Plasmodium gallinaceum [4]): Active; Activity (Plasmodium gallinaceum [5]): Active; Activity (Plasmodium gallinaceum [6]): Active; Activity (Plasmodium gallinaceum [7]): Active; Activity (Plasmodium gallinaceum [8]): Active
CCCN(Cc1c[n+]([O-])c2nc(N)nc(N)c2n1)c1ccc(Cl)c(Cl)c1 |  | inactive |  |  |  |  | 
CN(C)C=O.Nc1nc(N)c2nc(CNc3ccc(Cl)c(Cl)c3)cnc2n1 | > 25 | inactive | < 0.25 | > 25 | < 0.25 | < 0.25 | 
CN(C)C=O.Nc1nc(N)c2nc(CN3CCCCC3c3ccccc3)cnc2n1 (configuration not stated) |  |  |  |  |  |  | Survival (Plasmodium gallinaceum [16]): 0.3 days; Survival (Plasmodium gallinaceum [17]): 0.1 days; Survival (Plasmodium gallinaceum [18]): 0.2 days
CN(Cc1c[n+]([O-])c2nc(N)nc(N)c2n1)c1cccc2ccccc12 |  | inactive |  |  |  |  | 
CN(Cc1c[n+]([O-])c2nc(N)nc(N)c2n1)c1ccc(Cl)c(Cl)c1 |  | inactive |  |  |  |  | 
CCN(Cc1cnc2nc(N)nc(N)c2n1)c1ccc(OC)cc1 | > 25 | inactive | < 0.25 | > 25 | < 0.25 | < 0.25 | Activity (Plasmodium gallinaceum [19]): Active; Activity (Plasmodium gallinaceum [20]): Active; Activity (Plasmodium gallinaceum [21]): Active
Nc1nc(N)c2nc(CNc3ccc(Cl)c(Cl)c3)c[n+]([O-])c2n1 |  | inactive |  |  |  |  | 
CN(Cc1cnc2nc(N)nc(N)c2n1)c1ccc(Cl)cc1 | > 25 | inactive | 1.5 (≈ 4.75 µM) | > 25 | 2 (≈ 6.33 µM) | < 0.25 | 
COc1cc(N(C)Cc2cnc3nc(N)nc(N)c3n2)cc(OC)c1OC | > 25 |  | < 0.25 | > 25 | < 0.25 | < 0.25 | Activity (Plasmodium berghei [9]): Active; Survival (Plasmodium berghei [22]): 8.5 days
